{
  "source": "ChEMBL document CHEMBL4219238",
  "about": "“Design, synthesis, molecular modelling and in vitro cytotoxicity analysis of novel carbamate derivatives as inhibitors of Monoacylglycerol lipase” (Bioorg Med Chem, 2018)",
  "key": {"[1]": {"molecular_target": "T1, Monoglyceride lipase (Mus musculus, UniProt O35678)", "T1 sequence (O35678 whole entry)": "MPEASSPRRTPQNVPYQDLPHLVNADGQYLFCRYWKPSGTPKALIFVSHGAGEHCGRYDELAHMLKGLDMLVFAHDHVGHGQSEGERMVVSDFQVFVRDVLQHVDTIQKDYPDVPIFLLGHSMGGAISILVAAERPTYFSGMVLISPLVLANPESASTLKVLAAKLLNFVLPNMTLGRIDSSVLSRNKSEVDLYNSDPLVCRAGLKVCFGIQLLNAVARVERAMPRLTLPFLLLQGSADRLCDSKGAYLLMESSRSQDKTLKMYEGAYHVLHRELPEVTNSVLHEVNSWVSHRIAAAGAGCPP", "assay": "Inhibition of MAGL in mouse B16-F10 cells using 7-HRA as substrate preincubated for 60 mins followed by substrate addition measured every 2.5 mins for 2 hrs by fluorescence assay", "type": "cell-based", "conditions": "read-out: IC50"}, "[2]": {"test_system": "B16-F10", "assay": "Antiproliferative activity against mouse B16F10 cells at 10 uM after 48 hrs by Cyto Tracker red dye based flow cytometry", "type": "functional, cell-based", "how_it_was_run": "(§1)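 B16-F10 cells (Iscove's medium, 10% heat-inactivated FBS, 37 °C, 5% CO2) exposed to compound or DMSO for 48 h, stained with CytoTrack Red 628/643 and analysed by flow cytometry. Proliferation index (average number of cells that an initial cell became) expressed as fold change over DMSO control; n = 3; one-way ANOVA with Tukey post-test.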"}, "[3]": {"test_system": "B16-F10", "assay": "Induction of apoptosis in mouse B16F10 cells assessed as early apoptotic cells at 10 uM after 48 hrs by Annexin V-FITC/propidium iodide staining based flow cytometry (reference value: 1.75%)", "type": "functional"}, "[4]": {"test_system": "B16-F10", "assay": "Antiproliferative activity against mouse B16F10 cells at 35 to 75 nM after 48 hrs by Cyto Tracker red dye based flow cytometry", "type": "functional, cell-based", "how_it_was_run": "as §1"}, "[5]": {"test_system": "B16-F10", "assay": "Induction of apoptosis in mouse B16F10 cells assessed as early apoptotic cells at 35 nM after 48 hrs by Annexin V-FITC/propidium iodide staining based flow cytometry (reference value: 1.43%)", "type": "functional"}, "[6]": {"test_system": "B16-F10", "assay": "Induction of apoptosis in mouse B16F10 cells assessed as necrotic cells at 35 nM after 48 hrs by Annexin V-FITC/propidium iodide staining based flow cytometry (reference value: 5.48%)", "type": "functional"}, "[7]": {"test_system": "B16-F10", "assay": "Induction of apoptosis in mouse B16F10 cells assessed as live cells at 75 nM after 48 hrs by Annexin V-FITC/propidium iodide staining based flow cytometry (reference value: 79.55%)", "type": "functional"}, "[8]": {"test_system": "B16-F10", "assay": "Effect on MAGL mRNA expression in mouse B16F10 cells by RT-PCR method", "type": "functional"}, "[9]": {"test_system": "B16-F10", "assay": "Effect on ABHD6 mRNA expression in mouse B16F10 cells by RT-PCR method", "type": "functional"}, "[10]": {"test_system": "B16-F10", "assay": "Effect on ABHD12 mRNA expression in mouse B16F10 cells by RT-PCR method", "type": "functional"}, "[11]": {"assay": "Induction of apoptosis in HEK293T cells assessed as live cells at 10 uM after 48 hrs by Annexin V-FITC/propidium iodide staining based flow cytometry (reference value: 82.43%)", "type": "cell-based, HEK-293T", "conditions": "human, read-out: Activity", "how_it_was_run": "(§2)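 HEK293T (DMEM with 10% FBS) or MCF7 (DMEM/Ham's F-12 1:1, 10% FBS) cells treated 48 h with 10 μM compound or DMSO. Staining with Alexa Fluor 488 annexin V plus 5 μg/ml PI in HEPES/NaCl/CaCl2 binding buffer; 10,000 cells per sample read by flow cytometry; n = 3, mean ± S.E.M.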"}, "[12]": {"test_system": "HEK-293T", "assay": "Induction of apoptosis in HEK293T cells assessed as early apoptotic cells at 10 uM after 48 hrs by Annexin V-FITC/propidium iodide staining based flow cytometry (reference value: 7.41%)", "type": "cell-based", "conditions": "human", "how_it_was_run": "as §2"}, "[13]": {"test_system": "HEK-293T", "assay": "Induction of apoptosis in HEK293T cells assessed as late apoptotic cells at 10 uM after 48 hrs by Annexin V-FITC/propidium iodide staining based flow cytometry (reference value: 2.07%)", "type": "cell-based", "conditions": "human", "how_it_was_run": "as §2"}, "[14]": {"test_system": "HEK-293T", "assay": "Induction of apoptosis in HEK293T cells assessed as necrotic cells at 10 uM after 48 hrs by Annexin V-FITC/propidium iodide staining based flow cytometry (reference value: 8.09%)", "type": "cell-based", "conditions": "human", "how_it_was_run": "as §2"}, "[15]": {"test_system": "MCF7", "assay": "Induction of apoptosis in human MCF7 cells at 10 uM after 48 hrs by Annexin V-FITC/propidium iodide staining based flow cytometry", "type": "functional, cell-based", "how_it_was_run": "as §2"}, "[16]": {"molecular_target": "T2, Monoglyceride lipase (Homo sapiens) (UniProt Q99685)", "T2 sequence (whole entry)": "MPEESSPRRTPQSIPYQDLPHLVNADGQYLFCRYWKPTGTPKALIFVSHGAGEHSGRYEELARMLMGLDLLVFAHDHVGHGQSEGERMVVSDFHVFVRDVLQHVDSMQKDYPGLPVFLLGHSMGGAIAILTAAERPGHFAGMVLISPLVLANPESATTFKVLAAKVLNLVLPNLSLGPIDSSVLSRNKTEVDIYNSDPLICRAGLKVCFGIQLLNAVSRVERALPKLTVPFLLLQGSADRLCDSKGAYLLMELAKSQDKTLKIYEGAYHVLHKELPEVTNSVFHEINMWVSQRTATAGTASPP", "assay": "Inhibition of MAGL in human MCF7 cells at 10 uM using 7-HRA as substrate preincubated for 6 hrs followed by substrate addition by fluorescence assay", "type": "cell-based", "how_it_was_run": "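MCF7 cells cultured 6 h with 10 μM compound or DMSO, then lysed; MAGL activity measured on total cell lysate using the 7-HRA fluorogenic assay.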"}, "[17]": {"test_system": "B16-F10", "assay": "Induction of apoptosis in mouse B16F10 cells assessed as apoptotic cells after 48 hrs by Annexin V-FITC/propidium iodide staining based flow cytometry"}},
  "note": "Active and inactive are the calls of the source. The rule behind the calls is not given here.",
  "data": [
    {"compound": "O=C(Nc1cccc(-c2ccc(C(F)(F)F)cc2)c1)OCc1ccco1", "values": [
      {"measurement": "IC50", "setting": "[1]", "result": 13.2, "unit": "µM"},
      {"measurement": "Activity", "setting": "[2]", "result": "Active"},
      {"measurement": "Activity", "setting": "[3]", "result": 3.87, "unit": "%"},
      {"measurement": "Activity", "setting": "[4]", "result": "Active"},
      {"measurement": "Activity", "setting": "[5]", "result": 1.9, "unit": "%"},
      {"measurement": "Activity", "setting": "[6]", "result": 2.62, "unit": "%"},
      {"measurement": "Activity", "setting": "[7]", "result": 62.84, "unit": "%"},
      {"measurement": "deltaCT", "setting": "[8]", "result": 11.05},
      {"measurement": "deltaCT", "setting": "[9]", "result": 10.73},
      {"measurement": "deltaCT", "setting": "[10]", "result": 16.84},
      {"measurement": "viability at 48 h, 10 µM", "setting": "[11]", "result": 81.4, "unit": "%"},
      {"measurement": "Activity", "setting": "[12]", "result": 8.13, "unit": "%"},
      {"measurement": "Activity", "setting": "[13]", "result": 2.1, "unit": "%"},
      {"measurement": "Activity", "setting": "[14]", "result": 8.4, "unit": "%"},
      {"measurement": "Activity", "setting": "[15]", "result": "Active"},
      {"measurement": "inhibition", "setting": "[16]", "result": "Active"},
      {"measurement": "Activity", "setting": "[17]", "result": "Dose-dependent effect"}
    ]}
  ]
}
